Laboratory results reported in article PMC4371900 (International Journal of Nanomedicine, 2015).

Tests used:
[1] = test system: genotype 1b Con1 HCV sub-genomic replicon (Huh 5-2 cells); test: Antiviral assay with Huh 5-2 cells; assay type: cell-based, hepatitis C virus
Cytostatic assay = assay type: cell-based; conditions: human, Huh 5-2 cells
Method in brief: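 Huh 7 cells carrying subgenomic HCV replicon (Huh 5-2) were seeded at 5·10^3 cells/well in complete DMEM with G418. After 24 h, serial dilutions of test compound (free or γ-CD complex) were added in complete DMEM without G418. Cells proliferated 3 days at 37°C. Cell number was read by CellTiter 96 AQueous One.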

**Q.** For `OC[C@H]1O[C@@H]2O[C@H]3[C@H](O)[C@@H](O)[C@@H](O[C@H]4[C@H](O)[C@@H](O)[C@@H](O[C@H]5[C@H](O)[C@@H](O)[C@@H](O[C@H]6[C@H](O)[C@@H](O)[C@@H](O[C@H]7[C@H](O)[C@@H](O)[C@@H](O[C@H]8[C@H](O)[C@@H](O)[C@@H](O[C@H]9[C@H](O)[C@@H](O)[C@@H](O[C@H]1[C@H](O)[C@H]2O)O[C@@H]9CO)O[C@@H]8CO)O[C@@H]7CO)O[C@@H]6CO)O[C@@H]5CO)O[C@@H]4CO)O[C@@H]3CO` [γ-CD, γ-cyclodextrin], which luminescence ([1]; control tests with compound-free γ-CD (data not shown)) is on record?
**A.** 100%

**Q.** And the “antiviral activity in cell assays” value ([1]; delivered alone, free in solution)?
**A.** did not show antiviral activity

**Q.** What about the viability at 3 days (Cytostatic assay) of the same compound?
**A.** 100%
